In the EternaBench riboswitch data:

System: MS2 coat protein
Test: apparent Kd, MS2 coat protein; higher = weaker binding; RNA-MaP array; FMN 200 µM where present
How it was run: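 On Illumina sequencing-chip clusters, designs were transcribed by stalled E. coli RNA polymerase and titrated with SNAP-549-labelled MS2 coat protein (0.7 or 1.5 nM, doubling to 3 µM), without and then with constant ligand, in 100 mM Tris-HCl pH 7.5, 80 mM KCl, 4 mM MgCl2, BSA, DTT, yeast tRNA and Tween-20. Apparent Kd is the median of filtered per-cluster curve fits to green signal normalised to red-channel RNA signal and control-cluster median Fmax.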

[1] = designed as: OFF switch for flavin mononucleotide, no ligand
[2] = ligand present: flavin mononucleotide, designed as: OFF switch for flavin mononucleotide
[3] = designed as: ON switch for flavin mononucleotide, no ligand
[4] = ligand present: flavin mononucleotide, designed as: ON switch for flavin mononucleotide

Row | Sequence | apparent Kd [1] [nM] | apparent Kd [2] [nM] | apparent Kd [3] [nM] | apparent Kd [4] [nM]
1 | UUUUAACAUGAGGAUCACCCAUGUGAGGAUAUCGAAAUUUAUAUUAAUAUUUAUUAUACGAGAAGGCACAUUUU | 73.6 | 97 |  | 
2 | UAAUAAAACGAUCGGCGAUCCAAACAUGAGGAUCACCCAUGUAGAAGGGACUCUACAAAGUAGAGUCAGGAUAUACGAGAUCGA | 11.9 | 208 |  | 
3 | UAUUAUUUAUGAUAUUAUGACAGUAGAAGGCUAUACAUGUUGAUACAUGAGGAUCACCCAUGUAUAGAGGAUAUAUACAUAAAU | 1010 | 884 |  | 
4 | AAAUUGUCAGGAUAUCCAGCUAUACGAAAUAUGUAUACACGGGAGAAGGGACAUGAGGAUCACCCAUGUUUGAA | 36.8 | 45.9 |  | 
5 | UGUAUGGACAGAGGAUAUACCGAUAGGAGAUACUAUCGACUAGUCCUCACAUGAGGAUCACCCAUGUAGAAGGCUGUCCAUACU | 25.2 | 179 |  | 
6 | CGGCGUAGCGUAAGGAUAUCGCGCGGUGUAAUUGUUGAGAAGGUACAUGAGGAUCACCCAUGUGGUCAGCCGGC | 40 | 40 |  | 
7 | UUACAUACAAAGGUACAUGAGGAUCACCCAUGUUUGUUGGGAAGAAGGGUAACAGUACUACAUAUAUAGGAUAUUUCACAAAUA |  |  | 122 | 86.6
8 | UUGGACGUCGUAGGAUAUGUAGGAUAUUCCUACAUGAGGAUCACCCAUGUUGACAUGGAAGAAGGACAGAAGGAUGAUGUCCAU |  |  | 414 | 5.34
9 | ACUCGCGGAGAGAAGGGAUUUGUACAUGAGGAUCACCCAUGUCGCACGGUCAGGAUAUCUUCGUCAGGUACAACAUACGUCCCG |  |  | 16.8 | 6.99
10 | UCACGGGUUUGAGGAUAUAUAUUUAUUAUUUUAAUAGAAGGCAAAGAGAUAGUUUUUUCACUAUACAUGAGGAUCACCCAUGUU | 41.5 | 36 |  | 
11 | UGGUCCUGAGGAUAUGCACCUCAAGUUAUCGUUCACCAUGCACAUGAGGAUCACCCAUGUAGAAGGUAGGAUCG | 18.8 | 16.6 |  | 
12 | UGUUUUCAUGUAGGAUAUGCUUGUCGUAGAUACGCAGAAGGACAUGAGGAUCACCCAUGUUAAUGCGACAGAGUUUAGAUUCUU | 17.5 | 31.9 |  | 
13 | CGGUACUUAGGAUAUACAUGAGGAUCACCCAUGUAGAAAUGGUGGGUGCCGUCCUGUGGUAGAAGGAAGAAUCG | 28.5 | 50.2 |  | 
14 | UACACUACUGAGAAGGGAUACAUAUAAUUUUAGUCAGGAUAUCGAUACAGUGCAGCAUGAGGACAUGAGGAUCACCCAUGUAUU |  |  | 22.3 | 14.6
15 | ACAAGAUCAGGAUAUACAUGAGGAUCACCCAUGUAUAUAAAAAAAAAACUUUCUUCAUGUAGAAGGGAUCUUGU | 17.4 | 46 |  | 
16 | GGAUAUGUCGUCUACAUGAGGAUCACCCAUGUCGAUAGACAUGAGGAUAUCGAUAAGAAUUGUAUCGAGAAGGUAUGUAGGUCC |  |  | 23 | 30.2
17 | GCAGCUUGGCAGAAGGCCUAGGUGGCGGACCUAGGAGGAUAUGCUACAUGAGGAUCACCCAUGUGGGUGGGAGAAUCCUAGGAG | 133 | 132 |  | 
18 | AAAGCUCAGAUAGGAUAUAUAGGAUAACUUAAGACCUAACAUGAGGAUCACCCAUGUGAUUAUUCGUAGAAGGAUCAUUGAACC |  |  | 195 | 209
19 | UUUACGAAAGUCGAACGAUGUAGCAGAAGGACAUGAGGAUCACCCAUGUCAGCUGUAACAGCCAUGUAGGAUAUGCUACAUAAA | 5.78 | 5.92 |  | 
20 | UAAAAACAUGAGGAUCACCCAUGUGAAAAUAUGGGAGGAUAUACAAAGACGAGAGUCAAAGUAGAAGGCCUAAAAU |  |  | 73.5 | 24.5
21 | CGUUGAUAAUAUCUUCACAUGAGGAUCACCCAUGUCGCUCGACAGGAUAUAUUUGAGUUGUUUAAGUAGAAGGGUCGCAGAUGC |  |  | 148 | 136
22 | CGAUGGUAGACAGGAUAUCGACCGGGAUACUAUGAAGACUAUAAACACAUGAGGAUCACCCAUGUCGAGAAGGGUCUCACAGCG | 37.1 | 60.9 |  | 
23 | UGCGCUGAGGGAGGAUAUGACAUGAGGAUCACCCAUGUGGUAGGUUUCUUGUCAGAAGGCCCGCAUGUACCGAAUUAGGUUCGU | 112 | 18.3 |  | 
24 | CUCAAGUUAGGAUAUUGACGCCCAAGACGGCGUCUUGGGCACAAGAAGGGACAUGAGGAUCACCCAUGUCAAUA | 24.1 | 27.7 |  | 

Row | Sequence | apparent Kd [1] [nM] | apparent Kd [2] [nM] | apparent Kd [3] [nM] | apparent Kd [4] [nM]
25 | CGUUUGUGGCAACUAUCCUCACAUGAGGAUCACCCAUGUAGGGAGGAUAUGCAUUUAAAGAAGUGGCAGAAGGCCCUACACGAA | 101 | 89.5 |  | 
26 | GGAAAUCAUGUAGGAUAUGCAUGGCGAAGCUACGCAGAAGGACAUGAGGAUCACCCAUGUUAUAGCUACCCAGUUAGGUGGCAA | 122 | 172 |  | 
27 | AGAUGGCGAGGAUAUACAUGAGGAUCACCCAUGUGAAGAAGAAUAGUGAGGAAGAAAAGUAGAAGGCGCUGUCA | 53.6 | 180 |  | 
28 | GCGUUGAACGAGAAGGCCAAUACAUGAGGAUCACCCAUGUUUAGAUGUUUUGGAGGAUAUCGUACGUAGUCAAAAGAGCAACGC | 11.3 | 10.2 |  | 
29 | CAUUAAUUCAUUAUAGUAAUUAUACAGGAUAUGUUACAUGAGGAUCACCCAUGUAUUCUUGGUAAACAGAAGGGUAUUUCUAGU | 7.35 | 9.31 |  | 
30 | AAAACAUACCGAGGAUAUUCAUAUAAUAAAUAAACAUGAGGAUCACCCAUGUGGCAAAAGCCUAGGGAGAAGGCGGAAUGCUAA |  |  | 36 | 22.4
31 | UAGCAUUGCCUUUGGUAGUGCCUUACAUGAGGAUCACCCAUGUAGGAUAUGGUAGGCUUUGCUUACCAGAAGGACAUGGUAAUU | 52.9 | 259 |  | 
32 | CUAUUCCGAGGAUAUACAUGAGGAUCACCCAUGUCGGGCCUCUGGCCUAAGGCCGAAAGUAGAAGGUGGGUUUC | 64.6 | 61.5 |  | 
33 | UUACUCAUGUAAGGAUAUGCAGCCGAAACGGCUGUAGAAGGUACUAAAAUACAUGAGGAUCACCCAUGUCUUUUUAAUUUAGAC |  |  | 103 | 74.6
34 | CCCGUGUUAGGAUAUACGGCACACCUGCCAGCAGGUGUAUAGUAGAAGGAACAUGAGGAUCACCCAUGUAUAGC | 38.1 | 36 |  | 
35 | CUGAUGUUAGGAUAUCAGGUCACGCGCGAAGGCGCGCGGCAUGAGAAGGAACAUGAGGAUCACCCAUGUGACGA | 42.8 | 160 |  | 
36 | UUGGCGACGUAGAAGGGUGACAUGAGGAUCACCCAUGUGCCGAUAUGUCUCGAGAUAUGUCGGCCACAGGAUAUACGUGCCAUC |  |  | 61.7 | 38.5
37 | ACAUGAGGAUCACCCAUGUUUUUCGGGUACUCUUUUUACAGCAAGGAUAUGCAUUAUUUUUUUACGCAGAAGGUGCUUUACGUC | 114 | 196 |  | 
38 | CCUAUUAGAAAAUAGACGAAGUGGCCAGAAGGUGAAUGCCACAUGAGGAUCACCCAUGUUUCGAUCAAGGAUAUGGUUUCUCAC |  |  | 630 | 203
39 | CGGCACGCAGGAUAUGCCUUUGAGUACAUGAGGAUCACCCAUGUCUUCACCCUCAUUAGGGCAGAAGGGCGAUAUC | 24.4 | 32.2 |  | 
40 | AUUUAGAGAGGAUAUAUAAUGUGAAACAUGAGGAUCACCCAUGUAAUAUUAUGGAUGUAAAUAGAAGGCUCAUUUA | 32.7 | 27.7 |  | 
41 | GUCAGCUCGUGAGGAUAUACAUGUGCUGGAAACAGCAUUAAAUUUUUCACAUGAGGAUCACCCAUGUAGAAGGCACGAGCUGAU | 17.3 | 39.1 |  | 
42 | UGAUAGGACAGAGGAUAUACCGAUAGGAGAUACUAUCGACUAUUCCUCACAUGAGGAUCACCCAUGUAGAAGGCUGUCCUAUCU | 15.5 | 60.2 |  | 
43 | GUGUACGUAGGAUAUGCUGGAAUCUAGCGAAGCUAGGUUCCACAUGAGGAUCACCCAUGUAGAAGGGCGUACAC | 182 | 47.1 |  | 
44 | GACUUUCGGGCAGGAUAUGGGUGCCGUCAAGACAUGAGGAUCACCCAUGUCCCAUACACGAGCGCUCAGAAGGGCUCAUUGUAG |  |  | 67 | 32.9
45 | UGUCGGAGCAGAGGAUAUUACAUGAGGAUCACCCAUGUAUGAAUCAAUAGCUGGAAACAGCAAUGUAAGAAGGCUGCUCCGACA | 7.86 | 26.6 |  | 
46 | UGAACUAUGUAGAAGGCCCAUAUCUAUAUUUAGGGAGGAUAUACAUGAGGAUCACCCAUGUAUAGAGCGGGUGGACCCGUCACU | 39 | 72.1 |  | 
47 | AAAUUUAACGAAGGAUAUACUAACAUGAGGAUCACCCAUGUGUGCUUUGUGUUGCUGAAAUUCGGGUAGAAGGUCGUAUACAUA | 82.8 | 118 |  | 
48 | CCGGAAUUGCAGGAUAUAGGAGUCGAUAGACACCUAGAAGGGCAGACAUGAGGAUCACCCAUGUGUCCUACCGG | 18.6 | 31.2 |  | 
